From ChEMBL document CHEMBL1123617, “Antipsychotic activity of substituted gamma-carbolines” (J Med Chem, 1987)

How the values were obtained:
[1] = tested on: Rattus norvegicus; assay: Potential antipsychotic activity was assessed by measuring the ability to block the conditioned avoidance response(CAR) in rats on oral administration.; format: functional
[2] = biological target: T1, D(2) dopamine receptor (Rattus norvegicus, UniProt P61169); assay: In vitro Dopamine receptor D2 affinity by using [3H]spiperone as the radioligand in rat limbic system at 1 uM concentration of compound; value may range from 0.7 to 1.5; format: tissue-based
[3] = biological target: T1, D(2) dopamine receptor; assay: In vitro Dopamine receptor D2 affinity by using [3H]spiperone as the radioligand in rat limbic system at 1 uM concentration of compound; value may range from 1 to 2; format: tissue-based
[4] = tested on: Rattus norvegicus; assay: Potential antipsychotic activity was assessed by measuring the ability to block the conditioned avoidance response(CAR) in rats on oral administration; format: functional
[5] = biological target: T2, Serotonin 2 (5-HT2) receptor (Rattus norvegicus, UniProt P30994+P08909+P14842); assay: In vitro 5-hydroxytryptamine 2 receptor affinity by using [3H]spiperone as the radioligand in rat cortical tissue; value may range from 29 to 132
[6] = biological target: T1, D(2) dopamine receptor; assay: In vitro Dopamine receptor D2 affinity by using [3H]-Spiperone as the radioligand in rat limbic system at 1 uM concentration of compound; value may range from 4 to 15; format: tissue-based
[7] = biological target: D(2) dopamine receptor (Rattus norvegicus) (UniProt P61169); assay: In vitro Dopamine receptor D2 affinity by using [3H]spiperone as the radioligand in rat limbic system at 1 uM concentration of compound at 1 uM; format: tissue-based
[8] = biological target: T2, Serotonin 2 (5-HT2) receptor; assay: In vitro 5-hydroxytryptamine 2 receptor affinity by using [3H]-Spiperone as the radioligand in rat cortical tissue; value may range from 12 to 66
[9] = biological target: T1, D(2) dopamine receptor; assay: In vitro Dopamine receptor D2 affinity by using [3H]spiperone as the radioligand in rat limbic system at 1 uM concentration of compound; value may range from […]; format: tissue-based
[10] = biological target: T2, Serotonin 2 (5-HT2) receptor; assay: In vitro 5-hydroxytryptamine 2 receptor affinity by using [3H]spiperone as the radioligand in rat cortical tissue.; value may range from 140 to 980
[11] = tested on: Rattus norvegicus; assay: Potential antipsychotic activity was assessed by measuring the ability to block the conditioned avoidance response(CAR) in rats on oral administration; value may range from 10 to 34; format: functional
Outline: (§1)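 Each session had 60 trials, with a control session before every drug run. Trials with no avoidance response (avoidance block) were summed over rats at each dose and expressed as a percentage of total trials. Control avoidance was set at 100%. The dose giving 50% block (AB50) was fitted by least squares.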

[12] = biological target: T2, Serotonin 2 (5-HT2) receptor; assay: In vitro 5-hydroxytryptamine 2 receptor affinity by using [3H]spiperone as the radioligand in rat cortical tissue; value may range from 136 to 220
[13] = tested on: Rattus norvegicus; assay: Potential antipsychotic activity was assessed by measuring the ability to block the conditioned avoidance response(CAR) in rats on oral administration; value may range from 30 to 62; format: functional; outline: as §1
[14] = biological target: T2, Serotonin 2 (5-HT2) receptor; assay: In vitro 5-hydroxytryptamine 2 receptor affinity by using [3H]spiperone as the radioligand in rat cortical tissue.
[15] = biological target: T2, Serotonin 2 (5-HT2) receptor; assay: In vitro 5-hydroxytryptamine 2 receptor affinity by using [3H]spiperone as the radioligand in rat cortical tissue; value may range from 2.4 to 5.3
[16] = tested on: Rattus norvegicus; assay: Potential antipsychotic activity was assessed by measuring the ability to block the conditioned avoidance response(CAR) in rats on oral administration; value may range from 4 to 10; format: functional; outline: as §1
[17] = biological target: T2, Serotonin 2 (5-HT2) receptor; assay: In vitro 5-hydroxytryptamine 2 receptor affinity by using [3H]spiperone as the radioligand in rat cortical tissue; value may range from 23 to 187
[18] = tested on: Rattus norvegicus; assay: Potential antipsychotic activity was assessed by measuring the ability to block the conditioned avoidance response(CAR) in rats on oral administration; value may range from 6 to 63; format: functional; outline: as §1
[19] = biological target: T2, Serotonin 2 (5-HT2) receptor; assay: In vitro 5-hydroxytryptamine 2 receptor affinity by using [3H]spiperone as the radioligand in rat cortical tissue; value may range from 197 to 341
[20] = tested on: Rattus norvegicus; assay: Potential antipsychotic activity was assessed by measuring the ability to block the conditioned avoidance response(CAR) in rats on oral administration; value may range from 26 to 51; format: functional; outline: as §1
[21] = biological target: D(2) dopamine receptor (Rattus norvegicus) (UniProt P61169); assay: In vitro Dopamine receptor D2 affinity by using [3H]spiperone as the radioligand in rat limbic system at 1 uM; format: tissue-based

T1 sequence (P61169 whole entry): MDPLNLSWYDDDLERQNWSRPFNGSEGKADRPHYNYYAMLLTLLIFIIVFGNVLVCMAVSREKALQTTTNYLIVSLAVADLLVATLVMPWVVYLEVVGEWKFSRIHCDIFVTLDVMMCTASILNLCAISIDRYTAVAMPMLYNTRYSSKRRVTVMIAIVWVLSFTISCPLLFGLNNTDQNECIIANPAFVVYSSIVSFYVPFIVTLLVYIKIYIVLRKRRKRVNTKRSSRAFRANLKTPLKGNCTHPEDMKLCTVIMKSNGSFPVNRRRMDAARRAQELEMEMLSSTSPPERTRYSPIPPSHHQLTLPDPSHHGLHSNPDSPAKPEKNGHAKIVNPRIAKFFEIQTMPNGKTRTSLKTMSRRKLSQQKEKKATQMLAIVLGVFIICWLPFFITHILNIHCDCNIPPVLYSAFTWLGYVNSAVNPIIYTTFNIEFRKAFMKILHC
Sequence of D(2) dopamine receptor (Rattus norvegicus) (P61169 whole entry): as above

Structure (SMILES): Cl.Clc1ccc2[nH]c3c(c2c1)CN(CCc1ccc2ccccc2n1)CC3
- AB50 [1]: >40 mg/kg

Structure (SMILES): Cl.Fc1ccc(-n2c3c(c4cc(F)ccc42)CN(CCc2ccc4ccccc4n2)CC3)cc1
- Ki [2]: 1 nM
- AB50 [1]: 40 mg/kg

Structure (SMILES): Fc1ccc(-n2c3c(c4cc(F)ccc42)CN(CCCCc2ccnc4ccccc24)CC3)cc1
- Ki [3]: 1 nM

Structure (SMILES): Cl.Clc1ccc2[nH]c3c(c2c1)CN(CCCCc1ccncc1)CC3
- AB50 [4]: 36 mg/kg
- Ki [5]: 60 nM

Structure (SMILES): Fc1ccc(-n2c3c(c4cc(F)ccc42)CN(CCCCc2ccncc2)CC3)cc1
- Ki [6]: 7 nM

Structure (SMILES): Cl.c1ccc2c3c([nH]c2c1)CCN(CCCCc1ccncc1)C3
- inhibition [7]: 41%
- AB50 [1]: >20 mg/kg

Structure (SMILES): Cl.Clc1ccc2[nH]c3c(c2c1)CN(CCCc1cccnc1)CC3
- AB50 [1]: >40 mg/kg
- Ki [8]: 28 nM
- Ki [9]: 126 nM

Structure (SMILES): Cl.Fc1ccc2[nH]c3c(c2c1)CN(CCCCc1ccncc1)CC3
- Ki [10]: 480 nM
- AB50 [11]: 15 mg/kg

Structure (SMILES): Cl.Fc1ccc2[nH]c3c(c2c1)CN(CCc1ccccn1)CC3
- AB50 [4]: 38 mg/kg
- Ki [12]: 173 nM

Structure (SMILES): C[C@@H]1CN(CCCn2c3ccccc3c3ccccc32)C[C@H](C)N1 [RIMCAZOLE]
- AB50 [13]: 39 mg/kg
- IC50 [14]: > 0.00005 M

Structure (SMILES): Cl.Fc1ccc(-n2c3c(c4cc(F)ccc42)CN(CCc2ccccn2)CC3)cc1
- Ki [15]: 3.6 nM
- AB50 [16]: 6 mg/kg

Structure (SMILES): Cl.Fc1ccc(-n2c3c(c4cc(F)ccc42)CN(CCc2ccncc2)CC3)cc1
- Ki [17]: 55 nM
- AB50 [18]: 16 mg/kg

Structure (SMILES): Cl.c1cncc(CCCN2CCc3[nH]c4ccccc4c3C2)c1
- Ki [19]: 252 nM
- AB50 [20]: 33 mg/kg
- inhibition [21]: 43%
